ChEMBL document CHEMBL3813637, “Synthesis and Antiproliferative and Metabolic Evaluations of Novel Securinine Derivatives” (ACS Med Chem Lett, 2016)

Test system: not listed separately
Experiment: Antiproliferative activity against human HCT116 cells assessed as reduction in cell viability after 72 hrs by ATPlite assay
Assay type: functional, cell-based
Conditions: HCT-116, 72 h
Summary of the method: (§1)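 IC50 determined in human cancer cell lines (HCT-116, A-375 melanoma, HL-60, A-549). Camptothecin and etoposide served as reference compounds.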

SMILES	IC50
CC(C)(C)OC(=O)NCC#CC1=C[C@@H]2C[C@@]3(OC(=O)C=C13)[C@H]1CCCCN21	1660 nM
O=C1C=C2C(C#Cc3ccc(F)cc3)=C[C@@H]3C[C@@]2(O1)[C@H]1CCCCN31	2470 nM
CC[C@@]1(O)C(=O)OCc2c1cc1n(c2=O)Cc2cc3ccccc3nc2-1 [CAMPTOTHECIN]	3 nM
COc1cc([C@@H]2c3cc4c(cc3[C@@H](O[C@@H]3O[C@@H]5CO[C@@H](C)O[C@H]5[C@H](O)[C@H]3O)[C@H]3COC(=O)[C@H]23)OCO4)cc(OC)c1O [ETOPOSIDE]	> 10000 nM

Test system: not listed separately
Experiment: Antiproliferative activity against human HCT116 cells assessed as reduction in cell viability at 20 uM after 72 hrs by ATPlite assay
Assay type: functional
Conditions: HCT-116, 72 h, read-out: GI
Summary of the method: (§2)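 HCT-116 human colon cancer cells exposed to compound for 72 h at 20, 10 or 1 μM. Growth inhibition is expressed as percentage relative to nontreated cells.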

SMILES	inhibition of growth at 20 µM
CC(C)(C)OC(=O)NCC#CC1=C[C@@H]2C[C@@]3(OC(=O)C=C13)[C@H]1CCCCN21	100%
CC(C)(C)OC(=O)NC1CCC(C#CC2=C[C@@H]3C[C@@]4(OC(=O)C=C24)[C@H]2CCCCN32)CC1 (some centres not stated)	100%
O=C1C=C2C(C#Cc3ccc(F)cc3)=C[C@@H]3C[C@@]2(O1)[C@H]1CCCCN31	100%
O=Cc1ccc(C2=C[C@@H]3C[C@@]4(OC(=O)C=C24)[C@H]2CCCCN32)cc1	34.6%
Cc1ccc(C#CC2=C[C@@H]3C[C@@]4(OC(=O)C=C24)[C@H]2CCCCN32)cc1	100%
O=C1C=C2C(C#CCCCO)=C[C@@H]3C[C@@]2(O1)[C@H]1CCCCN31	96.9%
Cc1cccc(C2=C[C@@H]3C[C@@]4(OC(=O)C=C24)[C@H]2CCCCN32)c1	33.8%
O=C1C=C2C(c3ccco3)=C[C@@H]3C[C@@]2(O1)[C@H]1CCCCN31	45.5%
O=C1C=C2C(I)=C[C@@H]3C[C@@]2(O1)[C@H]1CCCCN31	100%
O=C1C=C2C(C#CC3CC3)=C[C@@H]3C[C@@]2(O1)[C@H]1CCCCN31	93.9%
COC(=O)c1ccc(C2=C[C@@H]3C[C@@]4(OC(=O)C=C24)[C@H]2CCCCN32)cc1	23.9%
O=C1C=C2C(c3ccc(C(F)(F)F)cc3)=C[C@@H]3C[C@@]2(O1)[C@H]1CCCCN31	80.4%
CC(C)(O)C#CC1=C[C@@H]2C[C@@]3(OC(=O)C=C13)[C@H]1CCCCN21	97.7%
C[Si](C)(C)C#CC1=C[C@@H]2C[C@@]3(OC(=O)C=C13)[C@H]1CCCCN21	99.3%
CC(C)(C)OC(=O)NCCCC#CC1=C[C@@H]2C[C@@]3(OC(=O)C=C13)[C@H]1CCCCN21	99.9%

Test system: not listed separately
Experiment: Antiproliferative activity against human HCT116 cells assessed as reduction in cell viability at 10 uM after 72 hrs by ATPlite assay
Assay type: functional
Conditions: HCT-116, 72 h, read-out: GI
Summary of the method: as §2

SMILES	inhibition of growth at 10 µM
CC(C)(C)OC(=O)NCC#CC1=C[C@@H]2C[C@@]3(OC(=O)C=C13)[C@H]1CCCCN21	100%
CC(C)(C)OC(=O)NC1CCC(C#CC2=C[C@@H]3C[C@@]4(OC(=O)C=C24)[C@H]2CCCCN32)CC1 (some centres not stated)	100%
O=C1C=C2C(C#Cc3ccc(F)cc3)=C[C@@H]3C[C@@]2(O1)[C@H]1CCCCN31	99.9%
O=Cc1ccc(C2=C[C@@H]3C[C@@]4(OC(=O)C=C24)[C@H]2CCCCN32)cc1	9.5%
Cc1ccc(C#CC2=C[C@@H]3C[C@@]4(OC(=O)C=C24)[C@H]2CCCCN32)cc1	100%
O=C1C=C2C(C#CCCCO)=C[C@@H]3C[C@@]2(O1)[C@H]1CCCCN31	64.3%
Cc1cccc(C2=C[C@@H]3C[C@@]4(OC(=O)C=C24)[C@H]2CCCCN32)c1	15.6%
O=C1C=C2C(c3ccco3)=C[C@@H]3C[C@@]2(O1)[C@H]1CCCCN31	23.8%
O=C1C=C2C(I)=C[C@@H]3C[C@@]2(O1)[C@H]1CCCCN31	100%
O=C1C=C2C(C#CC3CC3)=C[C@@H]3C[C@@]2(O1)[C@H]1CCCCN31	94.8%
COC(=O)c1ccc(C2=C[C@@H]3C[C@@]4(OC(=O)C=C24)[C@H]2CCCCN32)cc1	10.5%
O=C1C=C2C(c3ccc(C(F)(F)F)cc3)=C[C@@H]3C[C@@]2(O1)[C@H]1CCCCN31	47.9%
CC(C)(O)C#CC1=C[C@@H]2C[C@@]3(OC(=O)C=C13)[C@H]1CCCCN21	91.6%
C[Si](C)(C)C#CC1=C[C@@H]2C[C@@]3(OC(=O)C=C13)[C@H]1CCCCN21	99%
CC(C)(C)OC(=O)NCCCC#CC1=C[C@@H]2C[C@@]3(OC(=O)C=C13)[C@H]1CCCCN21	98.8%

Test system: not listed separately
Experiment: Antiproliferative activity against human HCT116 cells assessed as reduction in cell viability at 1 uM after 72 hrs by ATPlite assay
Assay type: functional
Conditions: HCT-116, 72 h, read-out: GI
Summary of the method: as §2

SMILES	inhibition of growth at 1 µM
CC(C)(C)OC(=O)NCC#CC1=C[C@@H]2C[C@@]3(OC(=O)C=C13)[C@H]1CCCCN21	79.3%
CC(C)(C)OC(=O)NC1CCC(C#CC2=C[C@@H]3C[C@@]4(OC(=O)C=C24)[C@H]2CCCCN32)CC1 (some centres not stated)	93.4%
O=C1C=C2C(C#Cc3ccc(F)cc3)=C[C@@H]3C[C@@]2(O1)[C@H]1CCCCN31	87.3%
O=Cc1ccc(C2=C[C@@H]3C[C@@]4(OC(=O)C=C24)[C@H]2CCCCN32)cc1	-0.7%
Cc1ccc(C#CC2=C[C@@H]3C[C@@]4(OC(=O)C=C24)[C@H]2CCCCN32)cc1	64%
O=C1C=C2C(C#CCCCO)=C[C@@H]3C[C@@]2(O1)[C@H]1CCCCN31	5.9%
Cc1cccc(C2=C[C@@H]3C[C@@]4(OC(=O)C=C24)[C@H]2CCCCN32)c1	5.7%
O=C1C=C2C(c3ccco3)=C[C@@H]3C[C@@]2(O1)[C@H]1CCCCN31	6%
O=C1C=C2C(I)=C[C@@H]3C[C@@]2(O1)[C@H]1CCCCN31	80.9%
O=C1C=C2C(C#CC3CC3)=C[C@@H]3C[C@@]2(O1)[C@H]1CCCCN31	5.9%
COC(=O)c1ccc(C2=C[C@@H]3C[C@@]4(OC(=O)C=C24)[C@H]2CCCCN32)cc1	-3.6%
O=C1C=C2C(c3ccc(C(F)(F)F)cc3)=C[C@@H]3C[C@@]2(O1)[C@H]1CCCCN31	-1.5%
CC(C)(O)C#CC1=C[C@@H]2C[C@@]3(OC(=O)C=C13)[C@H]1CCCCN21	10.3%
C[Si](C)(C)C#CC1=C[C@@H]2C[C@@]3(OC(=O)C=C13)[C@H]1CCCCN21	10.1%
CC(C)(C)OC(=O)NCCCC#CC1=C[C@@H]2C[C@@]3(OC(=O)C=C13)[C@H]1CCCCN21	60.1%

Test system: A-375
Experiment: Antiproliferative activity against human A375 cells assessed as reduction in cell viability after 72 hrs by ATPlite assay
Assay type: functional, cell-based
Conditions: A-375, 72 h
Summary of the method: as §1

IC50	SMILES
360 nM	CC(C)(C)OC(=O)NCC#CC1=C[C@@H]2C[C@@]3(OC(=O)C=C13)[C@H]1CCCCN21
2820 nM	O=C1C=C2C(C#Cc3ccc(F)cc3)=C[C@@H]3C[C@@]2(O1)[C@H]1CCCCN31
1750 nM	Cc1ccc(C#CC2=C[C@@H]3C[C@@]4(OC(=O)C=C24)[C@H]2CCCCN32)cc1

SMILES	IC50
CC[C@@]1(O)C(=O)OCc2c1cc1n(c2=O)Cc2cc3ccccc3nc2-1 [CAMPTOTHECIN]	13 nM

Test system: A549
Experiment: Antiproliferative activity against human A549 cells assessed as reduction in cell viability after 72 hrs by ATPlite assay
Assay type: functional, cell-based
Conditions: A549, 72 h
Summary of the method: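 IC50 values were determined on a panel of four human cancer lines (HCT-116, A-549, HL-60, A-375), with camptothecin and etoposide as reference compounds.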

IC50	SMILES
2640 nM	CC(C)(C)OC(=O)NCC#CC1=C[C@@H]2C[C@@]3(OC(=O)C=C13)[C@H]1CCCCN21
3990 nM	O=C1C=C2C(C#Cc3ccc(F)cc3)=C[C@@H]3C[C@@]2(O1)[C@H]1CCCCN31
> 10000 nM	Cc1ccc(C#CC2=C[C@@H]3C[C@@]4(OC(=O)C=C24)[C@H]2CCCCN32)cc1

SMILES	IC50
CC[C@@]1(O)C(=O)OCc2c1cc1n(c2=O)Cc2cc3ccccc3nc2-1 [CAMPTOTHECIN]	9 nM

Test system: not listed separately
Experiment: Antiproliferative activity against human HL60 cells assessed as reduction in cell viability after 72 hrs by ATPlite assay
Assay type: functional, cell-based
Conditions: HL-60, 72 h
Summary of the method: as §1

SMILES	IC50
CC(C)(C)OC(=O)NCC#CC1=C[C@@H]2C[C@@]3(OC(=O)C=C13)[C@H]1CCCCN21	5000 nM
O=C1C=C2C(C#Cc3ccc(F)cc3)=C[C@@H]3C[C@@]2(O1)[C@H]1CCCCN31	> 10000 nM
Cc1ccc(C#CC2=C[C@@H]3C[C@@]4(OC(=O)C=C24)[C@H]2CCCCN32)cc1	> 10000 nM
CC[C@@]1(O)C(=O)OCc2c1cc1n(c2=O)Cc2cc3ccccc3nc2-1 [CAMPTOTHECIN]	35 nM
COc1cc([C@@H]2c3cc4c(cc3[C@@H](O[C@@H]3O[C@@H]5CO[C@@H](C)O[C@H]5[C@H](O)[C@H]3O)[C@H]3COC(=O)[C@H]23)OCO4)cc(OC)c1O [ETOPOSIDE]	860 nM
